Experimental data as given in publication PMC6407750 (Targeted Oncology, 2019).
Where two headings read alike, the source gives them in different places. Values belong to the compound of their own block, whether it stands above or below them.

What was measured:
[1] = type: in vivo, human; details: for AUC(0-inf): AUC0–∞,obs; for Tmax: median [range]
Method in brief: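 Sixteen advanced solid tumour patients were enrolled. Each received a single oral 200 mg tablet after an overnight fast, either with ~240 mL water or directly after a ~950 kcal high-fat breakfast eaten within 30 min. No food was given for 4 h. Order was randomized, with a 7-day washout. Plasma was sampled predose and 0.5–48 h and measured by LC–MS/MS (detection limit 1 nM). Parameters were derived by non-compartmental analysis, with adjusted geometric mean ratios and 90% CI.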

[2] = type: in vivo, human; details: single 200 mg dose; for AUC(0-inf) / Cmax / half-life: human, plasma, oral, 200 mg; for AUC(0-inf): AUC0–∞,obs; for AUC(0-inf) / Cmax: adjusted geometric mean; for half-life: t½, geometric mean [coefficient of variation (%)]
Method in brief: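 Sixteen advanced solid tumour patients, fasted overnight and for 4 h post-dose, received 200 mg as an intact tablet or as the uncrushed tablet shaken to full dispersion in 20 mL of sucralose 4 mg/mL, menthol 2 mg/mL and benzoic acid 1 mg/mL, undiluted. Order was randomized, with a 7-day washout. Plasma was sampled predose to 48 h by LC–MS/MS. Analysis was non-compartmental, with adjusted geometric mean ratios and 90% CI.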

[3] = single dose, primarily Caucasian subjects, fasted state; cited from earlier work
[4] = administered with food compared to a fasted state; cited from earlier work
[5] = single 200 mg tablet, fed versus fasted

t½ ([1]; fasted, single 200 mg tablet, geometric mean [coefficient of variation (%)], n=15): 18.0 (22.6) h | Cmax ([1]; fed, single 200 mg tablet, plasma, adjusted geometric mean): 1640 nM | Cmax ([1]; human, plasma, oral, 200 mg): 1870 nM | half-life ([1]; human, plasma, oral, 200 mg): 18 h | AUC(0-inf) ([1]; human, plasma, oral, 200 mg, fasted, single 200 mg tablet, adjusted geometric mean): 39.9 µM·h | AUC(0-inf) ([1]; human, plasma, oral, 200 mg, fed, single 200 mg tablet, adjusted geometric mean): 39.2 µM·h | Tmax ([1]; human, plasma, oral, 200 mg, fasted, single 200 mg tablet, n=15): 3 h | Tmax ([1]; human, plasma, oral, 200 mg, fed (high-calorie meal), single 200 mg tablet, n=15): 4 h | tmax and t½ after a high-calorie meal compared with fasted patients ([1]; single 200 mg tablet): not different | AUC0-tz adjusted GMR (90% CI) [fed/fasted] [1, 5]: 92.46 (74.24–115.16) % | AUC0–∞,obs adjusted GMR (90% CI) [fed/fasted] [1, 5]: 98.17 (78.53–122.74) % | Cmax adjusted GMR (90% CI) [fed/fasted] [1, 5]: 87.34 (71.04–107.38) % | AUC(0-inf) ([2]; liquid dispersion, fasted): 31.5 µM·h | AUC(0-inf) ([2]; tablet, fasted): 32 µM·h | Cmax ([2]; liquid dispersion, fasted): 1610 nM | Cmax ([2]; tablet, fasted): 1720 nM | half-life ([2]; liquid dispersion, fasted): 18.4 h | half-life ([2]; tablet, fasted): 19.5 h | AUC0-tz adjusted GMR (90% CI) [tablet/liquid] ([2]; fasted): 99.98 (92.28–108.33) % | AUC0–∞,obs adjusted GMR (90% CI) [tablet/liquid] ([2]; fasted): 101.65 (93.57–110.42) % | Cmax adjusted GMR (90% CI) [tablet/liquid] ([2]; fasted): 107.15 (98.79–116.22) % | tmax and t½, effect of dispersing in a liquid ([2]; liquid dispersion vs tablet): not affected
SMILES: COc1cc(C(=O)NC2CCN(C)CC2)c(F)cc1Nc1ncc(C(F)(F)F)c(Oc2cccc3c2C(=O)N(C)C3)n1 [BI 853520]
observed terminal half-life (t½) [3]: 19 h

SMILES: C[C@]12CC[C@H](O)CC1=CC[C@@H]1[C@@H]2CC[C@]2(C)C(c3cccnc3)=CC[C@@H]12 [abiraterone]
increase in the area under the plasma concentration–time curve (AUC) [4]: 1000%
